Assay results: ChEMBL document CHEMBL1124409, “Preparation and biodistribution of 1-[2-(3-[125I]iodo-4-aminophenyl)ethyl]-4-[3-(trifluoromethyl) phenyl]piperazine and 1-[2-(3-[125I]iodo-4-azidophenyl)ethyl]-4-[3-(trifluoromethyl)phenyl] piperazine” (J Med Chem, 1989)

Columns and labels:
[1] = test system: Rattus norvegicus; test: Biodistribution of the radio labelled compound (azido-[125I]-IPAPP) in rat blood after 15 min of intravenous injection; assay type: ADME, organism-based; settings: in vivo
Procedure, shortened: (§1)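 Rats received the radioligand in 0.2 mL saline into the femoral vein under ether anesthesia. They were killed by cardiac excision at set times post-injection. Organs were removed and gamma-counted at about 50% efficiency. % dose/organ was calculated against diluted aliquots of the injected material. Values are the average of three rats.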

[2] = test system: Rattus norvegicus; test: Biodistribution of the radio labelled compound (azido-[125I]-IPAPP) in rat blood after 2 min of intravenous injection; assay type: ADME, organism-based; settings: in vivo; procedure, shortened: as §1
[3] = test system: Rattus norvegicus; test: Biodistribution of the radio labelled compound (azido-[125I]-IPAPP) in rat blood after 30 min of intravenous injection; assay type: ADME, organism-based; settings: in vivo, 0.5 h; procedure, shortened: as §1
[4] = test system: Rattus norvegicus; test: Biodistribution of the radio labelled compound (azido-[125I]-IPAPP) in rat brain after 15 min of intravenous injection; assay type: ADME, organism-based; settings: in vivo; procedure, shortened: as §1
[5] = test system: Rattus norvegicus; test: Biodistribution of the radio labelled compound (azido-[125I]-IPAPP) in rat brain after 2 min of intravenous injection; assay type: ADME, organism-based; settings: in vivo; procedure, shortened: as §1
[6] = test system: Rattus norvegicus; test: Biodistribution of the radio labelled compound (azido-[125I]-IPAPP) in rat brain after 30 min of intravenous injection; assay type: ADME, organism-based; settings: in vivo, 0.5 h; procedure, shortened: as §1
[7] = test system: Rattus norvegicus; test: Biodistribution of the radio labelled compound (azido-[125I]-IPAPP) in rat heart after 15 min of intravenous injection; assay type: ADME, organism-based; settings: in vivo; procedure, shortened: as §1
[8] = test system: Rattus norvegicus; test: Biodistribution of the radio labelled compound (azido-[125I]-IPAPP) in rat heart after 2 min of intravenous injection; assay type: ADME, organism-based; settings: in vivo; procedure, shortened: as §1
[9] = test system: Rattus norvegicus; test: Biodistribution of the radio labelled compound (azido-[125I]-IPAPP) in rat lungs after 2 min of intravenous injection; assay type: ADME, organism-based, Lung; settings: in vivo; procedure, shortened: as §1
[10] = test system: Rattus norvegicus; test: Biodistribution of the radio labelled compound (azido-[125I]-IPAPP) in rat muscle after 15 min of intravenous injection; assay type: ADME, organism-based, Muscle tissue; settings: in vivo; procedure, shortened: as §1
[11] = test system: Rattus norvegicus; test: Biodistribution of the radio labelled compound (azido-[125I]-IPAPP) in rat muscle after 2 min of intravenous injection; assay type: ADME, organism-based, Muscle tissue; settings: in vivo; procedure, shortened: as §1
[12] = test system: Rattus norvegicus; test: Biodistribution of the radio labelled compound (azido-[125I]-IPAPP) in rat muscle after 30 min of intravenous injection; assay type: ADME, organism-based, Muscle tissue; settings: in vivo, 0.5 h; procedure, shortened: as §1
[13] = test system: Rattus norvegicus; test: Biodistribution of the radio labelled compound (azido-[125I]-IPAPP) in rat heart after 30 min of intravenous injection; assay type: ADME, organism-based; settings: in vivo, 0.5 h; procedure, shortened: as §1
[14] = test system: Rattus norvegicus; test: Biodistribution of the radio labelled compound (azido-[125I]-IPAPP) in rat liver after 15 min of intravenous injection; assay type: ADME, organism-based; settings: in vivo; procedure, shortened: as §1
[15] = test system: Rattus norvegicus; test: Biodistribution of the radio labelled compound (azido-[125I]-IPAPP) in rat liver after 2 min of intravenous injection; assay type: ADME, organism-based; settings: in vivo; procedure, shortened: as §1
[16] = test system: Rattus norvegicus; test: Biodistribution of the radio labelled compound (azido-[125I]-IPAPP) in rat lungs after 15 min of intravenous injection; assay type: ADME, organism-based, Lung; settings: in vivo; procedure, shortened: as §1
[17] = test system: Rattus norvegicus; test: Biodistribution of the radio labelled compound (azido-[125I]-IPAPP) in rat liver after 30 min of intravenous injection; assay type: ADME, organism-based; settings: in vivo, 0.5 h; procedure, shortened: as §1
[18] = test system: Rattus norvegicus; test: Biodistribution of the radio labelled compound (azido-[125I]-IPAPP) in rat lungs after 30 min of intravenous injection; assay type: ADME, organism-based, Lung; settings: in vivo, 0.5 h; procedure, shortened: as §1
[19] = test system: Rattus norvegicus; test: Ratio of biodistribution of the radio labelled compound (azido-[125I]-IPAPP) in rat brain to rat blood after 15 min of intravenous injection; assay type: ADME, organism-based
[20] = test system: Rattus norvegicus; test: Ratio of biodistribution of the radio labelled compound (azido-[125I]-IPAPP) in rat brain to rat blood after 2 min of intravenous injection; assay type: ADME, organism-based
[21] = test system: Rattus norvegicus; test: Ratio of biodistribution of the radio labelled compound (azido-[125I]-IPAPP) in rat brain to rat blood after 30 min of intravenous injection; assay type: ADME, organism-based; settings: 0.5 h
[22] = test system: Rattus norvegicus; test: Ratio of biodistribution of the radio labelled compound ([125I]IPAPP) in rat brain to rat blood after 15 min of intravenous injection; assay type: ADME, organism-based
Procedure, shortened: (§2)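 Rats, three per time point, received the radioligand in 0.2 mL saline into the femoral vein under ether anesthesia. They were killed by cardiac excision at 2, 15 or 30 min. Brain and blood were removed and gamma-counted at about 50% efficiency. Percent dose per organ was taken as tissue counts divided by diluted aliquots of the injected material.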

[23] = test system: Rattus norvegicus; test: Ratio of biodistribution of the radio labelled compound ([125I]IPAPP) in rat brain to rat blood after 2 min of intravenous injection; assay type: ADME, organism-based; procedure, shortened: as §2
[24] = test system: Rattus norvegicus; test: Ratio of biodistribution of the radio labelled compound ([125I]IPAPP) in rat brain to rat blood after 30 min of intravenous injection; assay type: ADME, organism-based; settings: 0.5 h; procedure, shortened: as §2

SMILES | Dose/organ [1] [%] | Dose/organ [2] [%] | Dose/organ [3] [%] | Dose/organ [4] [%] | Dose/organ [5] [%] | Dose/organ [6] [%] | Dose/organ [7] [%] | Dose/organ [8] [%] | Dose/organ [9] [%] | Dose/organ [10] [%] | Dose/organ [11] [%] | Dose/organ [12] [%] | Dose/organ [13] [%] | Dose/organ [14] [%] | Dose/organ [15] [%] | Dose/organ [16] [%] | Dose/organ [17] [%] | Dose/organ [18] [%] | other results
[N-]=[N+]=Nc1ccc(CCN2CCN(c3cccc(C(F)(F)F)c3)CC2)cc1I | 3.21 | 9.74 | 2.76 | 0.667 | 0.503 | 0.75 | 0.548 | 1.4 | 6.5 | 16.6 | 11.8 | 14.4 | 0.372 | 34.3 | 32.5 | 2.15 | 28.5 | 1.73 | Ratio [19]: 1.99; Ratio [20]: 0.499; Ratio [21]: 2.53
Nc1ccc(CCN2CCN(c3cccc(C(F)(F)F)c3)CC2)cc1I | 2.23 | 6.99 | 1.96 | 0.91 | 1.68 | 0.935 | 0.309 | 2.34 | 14.2 | 13.6 | 6.51 | 11.8 | 0.262 | 19.4 | 13.1 | 3.15 | 18.9 | 4.16 | Ratio [22]: 4.92; Ratio [23]: 2.63; Ratio [24]: 4.76
